Test results as given in ChEMBL document CHEMBL4396951, “Optimization and anti-inflammatory evaluation of methyl gallate derivatives as a myeloid differentiation protein 2 inhibitor” (Bioorg Med Chem, 2019).
Activity calls are given as the source filed them. The calls are words filed in the database; no cut-off is given here.

Tests used:
Mus musculus [1] = organism: Mus musculus; assay: Inhibition of MAPK in C57BL/6 mouse primary peritoneal macrophages assessed as reduction in ERK phosphorylation at 10 uM preincubated for 30 mins followed by LPS-stimulation measured after 20 mins by Western blot analysis
Procedure, shortened: (§1)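 Peritoneal macrophages pretreated with vehicle (DMSO) or 10 μM compound for 30 min, then 0.5 μg/mL LPS for 20 min. Total protein run on 10% SDS-PAGE and blotted to PVDF. p-JNK/JNK, p-p38/p38 and p-ERK/ERK detected by western blot and quantified by densitometry; n = 3.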

Mus musculus [2] = assay: Antiinflammatory activity in oral dosed LPS-induced C57BL/6 mouse model of acute lung injury assessed as reduction in TNFalpha levels in serum for 3 days followed by LPS-stimulation measured after 6 hrs; type: functional, organism-based
Procedure, shortened: (§2)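 Male C57BL/6 mice (18–22 g) randomized to four groups. Compound given orally in 0.5% CMC-Na at 10 or 20 mg/kg/day for 3 consecutive days; controls received vehicle. LPS challenge; killed 6 h later. Left-lung BALF (saline 3 × 0.5 mL) centrifuged at 1000 rpm, 10 min, 4 °C: supernatant used for protein and ELISA TNF-α/IL-6, pellet for total cell count. Serum cytokines also measured by ELISA. Wet/dry ratio from middle right lobe dried at 65 °C for 72 h. Lung sections (5 μm) stained with H&E or for CD68 by IHC (citrate antigen retrieval, pH 6.5; DAB detection); n = 3.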

Mus musculus [3] = assay: Antiinflammatory activity in oral dosed LPS-induced C57BL/6 mouse model of acute lung injury assessed as reduction in IL-6 levels in serum for 3 days followed by LPS-stimulation measured after 6 hrs; type: functional, organism-based; procedure, shortened: as §2
Peritoneal macrophage [4] = assay: Antiinflammatory activity in C57BL/6 mouse primary peritoneal macrophages assessed as inhibition of LPS-induced MCP1 mRNA expression preincubated for 30 mins followed by LPS stimulation and measured after 6 hrs by qRT-PCR analysis; type: functional, cell-based
Procedure, shortened: (§3)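 Thioglycollate-elicited peritoneal macrophages (C57BL/6 mice, 3 mL 6% thioglycollate i.p.), harvested by PBS/30 μM EDTA lavage, cultured in RPMI-1640 with 10% FBS at 37 °C, 5% CO2. Pretreatment with compound at graded concentrations for 30 min, then LPS for 6 h. TRIZOL RNA extraction; qRT-PCR with values normalized to β-actin mRNA.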

Mus musculus [5] = assay: Antiinflammatory activity in oral dosed LPS-induced C57BL/6 mouse model of acute lung injury assessed as reduction in TNFalpha levels in BALF for 3 days followed by LPS-stimulation measured after 6 hrs; type: functional, organism-based; procedure, shortened: as §2
Mus musculus [6] = assay: Antiinflammatory activity in oral dosed LPS-induced C57BL/6 mouse model of acute lung injury assessed as reduction in IL-6 levels in BALF for 3 days followed by LPS-stimulation measured after 6 hrs; type: functional, organism-based; procedure, shortened: as §2
BEAS-2B = assay: Cytotoxicity against human BEAS2B cells up to 50 uM; type: cell-based
Procedure, shortened: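 BEAS-2B cells pretreated with compound at graded concentrations up to 50 μM for 30 min, then incubated without LPS for 24 h; compared against a DMSO group; n = 3.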

Mus musculus [7] = assay: Antiinflammatory activity in oral dosed LPS-induced C57BL/6 mouse model of acute lung injury assessed as reduction in ICAM-1 mRNA expression in lung tissue after 6 hrs by qRT-PCR analysis; type: functional, organism-based
Procedure, shortened: (§4)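 Male C57BL/6 mice dosed orally with compound (10 or 20 mg/kg/day in 0.5% CMC-Na, 3 days), then LPS challenge. Lungs harvested 6 h later; RNA extracted with TRIZOL and TNF-α, IL-6, ICAM-1, VCAM-1 and MCP-1 mRNA measured by qRT-PCR.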

Mus musculus [8] = assay: Antiinflammatory activity in oral dosed LPS-induced C57BL/6 mouse model of acute lung injury assessed as reduction in VCAM-1 mRNA expression in lung tissue after 6 hrs by qRT-PCR analysis; type: functional, organism-based; procedure, shortened: as §4
Mus musculus [9] = assay: Antiinflammatory activity in LPS-induced C57BL/6 mouse model of acute lung injury assessed as reduction in macrophage infiltration by measuring CD68 expression at 10 to 20 mg/kg/day, po for 3 days followed by LPS-stimulation measured after 6 hrs by immunohistochemistry; type: functional, organism-based; procedure, shortened: as §2
Peritoneal macrophage [10] = assay: Antiinflammatory activity in C57BL/6 mouse primary peritoneal macrophages assessed as inhibition of LPS-induced IL-6 production preincubated for 30 mins followed by LPS stimulation and measured after 24 hrs by sandwich ELISA; type: functional, cell-based
Procedure, shortened: (§5)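 Thioglycollate-elicited mouse peritoneal macrophages in RPMI-1640/10% FBS. Compound pretreatment for 30 min (10 μM for single-point screening, graded concentrations for dose-response), then 0.5 μg/mL LPS for 24 h. TNF-α and IL-6 in culture medium measured by sandwich ELISA and normalized to total protein in cell lysates; n = 3.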

Peritoneal macrophage [11] = assay: Antiinflammatory activity in C57BL/6 mouse primary peritoneal macrophages assessed as inhibition of LPS-induced TNFalpha production at 10 uM preincubated for 30 mins followed by LPS stimulation and measured after 24 hrs by sandwich ELISA relative to control; type: functional; conditions: C57BL/6, Peritoneal macrophage; procedure, shortened: as §5
Mus musculus [12] = assay: Antiinflammatory activity in LPS-induced C57BL/6 mouse model of acute lung injury assessed as reduction in total protein levels in BALF at 10 to 20 mg/kg/day, po for 3 days followed by LPS-stimulation measured after 6 hrs; type: functional, organism-based; procedure, shortened: as §2
Mus musculus [13] = assay: Antiinflammatory activity in LPS-induced C57BL/6 mouse model of acute lung injury assessed as reduction in total cells in BALF at 10 to 20 mg/kg/day, po for 3 days followed by LPS-stimulation measured after 6 hrs by cell counting based method; type: functional, organism-based; procedure, shortened: as §2
Mus musculus [14] = assay: Antiinflammatory activity in oral dosed LPS-induced C57BL/6 mouse model of acute lung injury assessed as reduction in TNF-alpha mRNA expression in lung tissue after 6 hrs by qRT-PCR analysis; type: functional, organism-based; procedure, shortened: as §4
Mus musculus [15] = organism: Mus musculus; assay: Inhibition of MAPK in C57BL/6 mouse primary peritoneal macrophages assessed as reduction in JNK phosphorylation at 10 uM preincubated for 30 mins followed by LPS-stimulation measured after 20 mins by Western blot analysis; procedure, shortened: as §1
Mus musculus [16] = assay: Antiinflammatory activity in LPS-induced C57BL/6 mouse model of acute lung edema assessed as decrease in lung wet/dry ratio at 20 mg/kg/day, po for 3 days followed by LPS-stimulation measured after 6 hrs; type: functional, organism-based; procedure, shortened: as §2
Peritoneal macrophage [17] = assay: Antiinflammatory activity in C57BL/6 mouse primary peritoneal macrophages assessed as inhibition of LPS-induced IL-6 mRNA expression preincubated for 30 mins followed by LPS stimulation and measured after 6 hrs by qRT-PCR analysis; type: functional, cell-based; procedure, shortened: as §3
Mus musculus [18] = organism: Mus musculus; assay: Inhibition of MAPK in C57BL/6 mouse primary peritoneal macrophages assessed as reduction in P38 phosphorylation at 10 uM preincubated for 30 mins followed by LPS-stimulation measured after 20 mins by Western blot analysis; procedure, shortened: as §1
Peritoneal macrophage [19] = assay: Antiinflammatory activity in C57BL/6 mouse primary peritoneal macrophages assessed as inhibition of LPS-induced IL-6 production at 10 uM preincubated for 30 mins followed by LPS stimulation and measured after 24 hrs by sandwich ELISA relative to control; type: functional; conditions: C57BL/6, Peritoneal macrophage; procedure, shortened: as §5
Peritoneal macrophage [20] = assay: Antiinflammatory activity in C57BL/6 mouse primary peritoneal macrophages assessed as inhibition of LPS-induced TNFalpha production preincubated for 30 mins followed by LPS stimulation and measured after 24 hrs by sandwich ELISA; type: functional, cell-based; procedure, shortened: as §5
Peritoneal macrophage [21] = assay: Antiinflammatory activity in C57BL/6 mouse primary peritoneal macrophages assessed as inhibition of LPS-induced VCAM1 mRNA expression preincubated for 30 mins followed by LPS stimulation and measured after 6 hrs by qRT-PCR analysis; type: functional, cell-based; procedure, shortened: as §3
Mus musculus [22] = assay: Antiinflammatory activity in oral dosed LPS-induced C57BL/6 mouse model of acute lung injury assessed as reduction in IL-6 mRNA expression in lung tissue after 6 hrs by qRT-PCR analysis; type: functional, organism-based; procedure, shortened: as §4
Peritoneal macrophage [23] = assay: Antiinflammatory activity in C57BL/6 mouse primary peritoneal macrophages assessed as inhibition of LPS-induced TNFalpha mRNA expression preincubated for 30 mins followed by LPS stimulation and measured after 6 hrs by qRT-PCR analysis; type: functional, cell-based; procedure, shortened: as §3
Mus musculus [24] = assay: Antiinflammatory activity in oral dosed LPS-induced C57BL/6 mouse model of acute lung injury assessed as reduction in MCP-1 mRNA expression in lung tissue after 6 hrs by qRT-PCR analysis; type: functional, organism-based; procedure, shortened: as §4
Mus musculus [25] = assay: Antiinflammatory activity in LPS-induced C57BL/6 mouse model of acute lung injury assessed as restoration of normal alveolar structure at 10 to 20 mg/kg/day, po for 3 days followed by LPS-stimulation measured after 6 hrs by haematoxylin and eosin staining-based light microscopic analysis; type: functional, organism-based; procedure, shortened: as §2
Peritoneal macrophage [26] = assay: Antiinflammatory activity in C57BL/6 mouse primary peritoneal macrophages assessed as inhibition of LPS-induced ICAM1 mRNA expression preincubated for 30 mins followed by LPS stimulation and measured after 6 hrs by qRT-PCR analysis; type: functional, cell-based; procedure, shortened: as §3
[27] = Stability of compound in pH 7.4 phosphate buffer at 20 uM measured up to 25 mins by UV-VIS spectroscopy; type: physicochemical; conditions: pH 7.4, 25 min

Q: With `O=C(Nc1ccc2c(c1)CCC2)c1cc(O)c(O)c(O)c1` as the compound, how does the inhibition (Mus musculus [1]) read?
A: The inhibition was “Active”.

Q: What about the inhibition (Mus musculus [2]) of the same compound?
A: The inhibition was “Dose-dependent effect”.

Q: What about the inhibition (Mus musculus [3]) of the same compound?
A: Its inhibition is “Dose-dependent effect”.

Q: What about the inhibition (Peritoneal macrophage [4]) of the same compound?
A: The inhibition was “Dose-dependent effect”.

Q: What about the inhibition (Mus musculus [5]) of the same compound?
A: Its inhibition is “Dose-dependent effect”.

Q: What about the inhibition (Mus musculus [6]) of the same compound?
A: Its inhibition is “Dose-dependent effect”.

Q: What about the Activity (BEAS-2B) of the same compound?
A: Its Activity is “Non-Toxic”.

Q: And the Activity (Mus musculus [7])?
A: Its Activity is “Active”.

Q: And the Activity (Mus musculus [8])?
A: The Activity was “Active”.

Q: What about the Activity (Mus musculus [9]) of the same compound?
A: Its Activity is “Active”.

Q: And the inhibition (Peritoneal macrophage [10])?
A: The inhibition was “Dose-dependent effect”.

Q: And the IC50 (Peritoneal macrophage [10]; C57BL/6, Peritoneal macrophage)?
A: Its IC50 is 702 nM.

Q: What about the inhibition at 10 µM (Peritoneal macrophage [11]) of the same compound?
A: Its inhibition at 10 µM is 72.2%.

Q: What about the Activity (Mus musculus [12]) of the same compound?
A: Its Activity is “Active”.

Q: What about the Activity (Mus musculus [13]) of the same compound?
A: Its Activity is “Active”.

Q: What about the Activity (Mus musculus [14]) of the same compound?
A: The Activity was “Active”.

Q: What about the inhibition (Mus musculus [15]) of the same compound?
A: Its inhibition is “Active”.

Q: What about the Activity (Mus musculus [16]) of the same compound?
A: The Activity was “Active”.

Q: What about the inhibition (Peritoneal macrophage [17]) of the same compound?
A: The inhibition was “Dose-dependent effect”.

Q: What about the inhibition (Mus musculus [18]) of the same compound?
A: Its inhibition is “Active”.

Q: And the inhibition at 10 µM (Peritoneal macrophage [19])?
A: The inhibition at 10 µM was 89%.

Q: And the inhibition (Peritoneal macrophage [20])?
A: The inhibition was “Dose-dependent effect”.

Q: And the IC50 (Peritoneal macrophage [20]; C57BL/6, Peritoneal macrophage)?
A: The IC50 was 1230 nM.

Q: What about the inhibition (Peritoneal macrophage [21]) of the same compound?
A: Its inhibition is “Dose-dependent effect”.

Q: What about the Activity (Mus musculus [22]) of the same compound?
A: The Activity was “Active”.

Q: And the inhibition (Peritoneal macrophage [23])?
A: The inhibition was “Dose-dependent effect”.

Q: And the Activity (Mus musculus [24])?
A: Its Activity is “Active”.

Q: And the Activity (Mus musculus [25])?
A: Its Activity is “Active”.

Q: And the inhibition (Peritoneal macrophage [26])?
A: Its inhibition is “Dose-dependent effect”.

Q: And the Stability [27]?
A: Its Stability is “Stable”.
